The text below walks through data of ChEMBL document CHEMBL4513216, “Probing the Open Global Health Chemical Diversity Library for Multistage-Active Starting Points for Next-Generation Antimalarials” (ACS Infect Dis, 2020).

A short description of this series: Toxicity liver stage against HepG2, at 10uM. The class given is cell-based. More on the design: test concentration 10 uM, cell line HepG2-A16-CD81EGFP. As to conditions: human, HepG2-A16-CD81EGFP cells; read-out: INHIBITION
Put shortly: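 Uninfected HepG2-A16-CD81EGFP cells, 3 × 10^3 per well, 1536-well, plated on prespotted compound at 10 μM final, parasite-free screening media added to match infected plates; puromycin 10 μM positive, DMSO 0.5% negative; run in parallel with 48 h PbLuc assay at 37 °C, 5% CO2; viability by CellTiter-Glo luminescence, normalized to controls.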
With `Cc1ccc(OC2CCN(CCn3cncn3)CC2)cc1`, the cytotoxicity at 10 µM was -1.67%.
In the case of `CCS(=O)(=O)NCc1nc(C)cc(N2CCCC2)n1`, the cytotoxicity at 10 µM was -0.714%.
In the case of `Cn1cccc1C(=O)NCc1cn2c(n1)CN(S(=O)(=O)C1CC1)CC2`, the cytotoxicity at 10 µM is -114%.
Regarding `O=C1CCCC2=Nc3nonc3NC(c3ccccc3F)C12` (stereo unspecified), the cytotoxicity at 10 µM came out at 1.08%.
In the case of `COc1c(CNCCNC(=O)c2ccccc2F)c(C)nn1C` it was -0.644%; in that of `Cc1cc(C)n(CC2CCCN2CC(=O)NC2CCOCC2)n1` (stereo unspecified), -5.23%.
`CNC(=O)c1nc(CN2CCOC(CCCC(C)C)C2)no1` (stereo unspecified): the cytotoxicity at 10 µM is -2.25%.
In the case of `Cc1noc(C)c1CNCC1CCCN1c1cccnn1` (stereo unspecified), the cytotoxicity at 10 µM is 3.3%.
Next, `CCc1cnc(CN(C(C)=O)C2CCN(CCS(C)(=O)=O)C2)o1` (stereo unspecified): -17.8%; `Cc1cccn2c(CNC(C)CCc3ccc(O)cc3)cnc12` (stereo unspecified): 1.95%; `CS(=O)(=O)NC[C@@H]1OC[C@H]2CN(C(=O)c3ccccn3)CC[C@H]21`: -7.47%.
As to `COc1cccc(S(=O)(=O)NC(=O)CCC2CCCO2)c1` (stereo unspecified), the cytotoxicity at 10 µM is -14.7%.
For `CC(C)c1cc(C(=O)N2CCN(Cc3ccc(C#N)cc3)CC2)n[nH]1`, the cytotoxicity at 10 µM came out at 26.3%.
Consider `c1ccc(CN2C[C@@H]3COC[C@]3(COCC3CCOCC3)C2)nc1`, for which the cytotoxicity at 10 µM was -0.326%.
As for `COc1ccc(CC2CN(Cc3cncn3C)CCO2)cc1` (stereo unspecified), the cytotoxicity at 10 µM amounted to 0.328%.
In the case of `N#CCCN1CCN(S(=O)(=O)c2ccc(Cl)s2)CC1` it was 14.7%; in that of `Cc1ncoc1C(=O)N1CCn2c(COc3cccnc3)cnc2C1C` (stereo unspecified), -8.93%.
In the case of `COCc1cc(N2CCN(c3ccc(Cl)cn3)CC2)n2nccc2n1` it was 8.89%; in that of `CC(C)N(Cc1ccc(C#N)cc1)C(=O)Nc1ccccn1`, -0.518%.
Next, `O=C(CCN1CCOCC1)N1CCC(Cc2ccc(CO)cc2)C1` (stereo unspecified): -9.47%; `COC(=O)C(C)CN(Cc1ccccc1)C(=O)CN1CCCNC1=O` (stereo unspecified): 0.124%.
Take `COCCN1C[C@@H]2[C@@H](OC)CCN(Cc3ccco3)[C@@H]2C1`: the cytotoxicity at 10 µM was 2.37%.
For the compound `O=S(=O)(NCc1ccccc1Cn1cncn1)N1CCCCC1`, the cytotoxicity at 10 µM was 2.6%.
Next, `CCN(CC)CC(=O)N1CCN(CCCc2ccncc2)CC1`: -60.5%; `O=C(NCCN1CCOCC1)c1n[nH]c(=O)c2ccccc12`: 0.376%; `Cc1nc(C)c(C(=O)NCc2nc3cccc(C)c3n2C)o1`: 40.1%.
For `Cc1cc2[nH]c(=O)oc2cc1S(=O)(=O)N1CCCC(N(C)C)CC1` (stereo unspecified), the cytotoxicity at 10 µM amounted to 0.74%.
Next, `O=C(O)c1ccc(S(=O)(=O)Nc2ccc(Cl)c(F)c2)c(F)c1`: -14.3%; `CC(C)CC(=O)N1CCC2(CC1)OCCO2`: 4.37%; `N#CC1CCCN(C(=O)Cn2ncc(N3CCCC3)cc2=O)C1` (stereo unspecified): -6.36%.
On to `O=C(NC1CCCN(CCCc2ccccc2)C1)C1=CCCCC1` (stereo unspecified), for which the cytotoxicity at 10 µM was -0.739%.
In the case of `CCCS(=O)(=O)NCC1OCCc2cn(CC3CCOCC3)nc21` (stereo unspecified) it was -5.6%.
Take `Cc1ccc(C(=O)N2CCC3(CCC(=O)N(CC(N)=O)C3)CC2)c(O)c1`: the cytotoxicity at 10 µM was -11.5%.
Take `CCCc1nnc(NC(=O)Cc2c(C)nc(C)[nH]c2=O)s1`: the cytotoxicity at 10 µM was -10.7%.
On to `CN(C)CC1CN(C(=O)CCc2ccccc2)Cc2nccn2C1` (stereo unspecified), for which the cytotoxicity at 10 µM was -121%.
As for `CC(NC(=O)NCCCc1n[nH]c(N)c1C#N)c1ccccc1` (stereo unspecified), the cytotoxicity at 10 µM was -7.21%.
Regarding `CCc1nn(C)c(Cl)c1CN(CC)Cc1cnn(CC)c1`, the cytotoxicity at 10 µM was found to be 4.36%.
Next, `O=C(NCCSc1cnn[nH]1)c1c[nH]nc1C1CCCCC1`: -5.03%; `CCc1nc(CSC2CCCN(c3cnn(C)c3)C2=O)cs1` (stereo unspecified): 14.1%.
Next, `CC(=O)N1CCCC(C(=O)N2CCN(Cc3cc(C)on3)CC2)C1` (stereo unspecified): -52.2%.
In the case of `Oc1cc(CN2CCC(O)(Cn3ccnc3)CC2)nc2ccc(F)cc12` it was -44.5%; in that of `Cc1ccn(-c2ccccc2NCc2ncc[nH]2)n1`, -5.95%; in that of `Cc1cc(C)c(CNC(=O)N(C)Cc2cccc(C#N)c2)c(=O)[nH]1`, -5.49%.
In the case of `c1ccc(N2CCCC(c3nc(-c4cccnn4)no3)C2)nc1` (stereo unspecified), the cytotoxicity at 10 µM was -3.42%.
Next, `C=c1ccoc1=C1NN=C(CNCC2CCCN2c2cccnn2)O1` (stereo unspecified): -13.7%; `CC(C)[C@H](NC(=O)NC1CCS(=O)(=O)C1)C(=O)NCc1ccc(Cl)cc1` (stereo partly specified): 3.09%.
In the case of `Cc1nc(N2CCOCC2)nc2c1CCN(C(=O)N1CCCC1)CC2` it was 0.64%; in that of `CCn1nc(C)c2nc(C(C)C)nc(NCCOC)c21`, 6.3%.
Next, `Cc1cc(=O)[nH]c(NC2CCN(S(=O)(=O)c3ccccc3)CC2)n1`: -3.02%; `CC(C)(O)CN1CCN(C(=O)c2cccn2Cc2ccccc2)CC1`: -3.88%.
As for `CC1CN(Cc2cccc(C#N)c2)CCN1c1ccc2nncn2n1` (stereo unspecified), the cytotoxicity at 10 µM was found to be 9.56%.
Consider `c1ccc(-c2nnc(CN3CCOC(Cn4cccn4)C3)o2)cc1` (stereo unspecified), for which the cytotoxicity at 10 µM was -2.48%.
In the case of `CC(C)NC(=O)N1CC[C@@H](N(C)C)[C@@H]1Cc1ccncc1` it was 5.53%; in that of `CCc1nnc2n1CCN(C(=O)c1cc3cc(F)ccc3[nH]1)C2`, -9.52%; in that of `c1ccc(CN2CCOC3CNCC[C@H]32)cc1` (stereo partly specified), 6.31%.
In the case of `CN1CCN(C(=O)CCc2ccccc2)Cc2cccnc21` it was -1.04%; in that of `CN(C)CCO[C@@H]1CC[C@H]2[C@H]1OCCN2C(=O)c1ccc(F)cc1`, -7.1%; in that of `Cc1ccnn1CC(=O)Nc1cc(-c2ccncc2)[nH]n1`, -4.34%.
Regarding `CS(=O)(=O)NC1CCN(C(=O)NCCc2ccccn2)CC1`, the cytotoxicity at 10 µM is -14.4%.
As to `CSCC[C@H](NC(=O)CCn1cc(C(C)=O)c2ccccc21)C(=O)O`, the cytotoxicity at 10 µM is -3.91%.
Next, `Cn1cnnc1C1CCCN(C(=O)NCc2cc[nH]n2)C1` (stereo unspecified): -6.73%; `Cc1c(C(=O)NCC2CCS(=O)(=O)C2)cnn1-c1ccccc1` (stereo unspecified): -10.2%; `CC(CNC(=O)c1nnn(-c2ccccc2)c1C(F)(F)F)N(C)C` (stereo unspecified): 2.19%.
In the case of `CC(C)c1nc(C2CCCN2c2cnc3cc(F)c(F)cc3n2)no1` (stereo unspecified) it was 5.18%; in that of `CCNc1nc2c(s1)C(=O)CN(C(=O)NCc1ccccc1)C2`, 59.1%; in that of `CC(C)NC(=O)N1CCCCC1c1nnc2n1CCNC2` (stereo unspecified), 14.3%.
As for `COC(=O)CC1C(=O)NCCN1c1nc2c(s1)c(C)nn2C` (stereo unspecified), the cytotoxicity at 10 µM was -7.36%.
Regarding `CCC[C@@H]1CN(S(=O)(=O)c2ccc(OC)c(OC)c2)C[C@H]1NC(C)=O`, the cytotoxicity at 10 µM was found to be 3.06%.
Next, `CCCN(CCC)S(=O)(=O)NCCc1cc(C)ccc1OC`: 7.75%; `O=C(c1ccn(-c2ccc(F)cc2)n1)N(CCO)Cc1cccnc1`: 17.5%; `Cc1nn(CC(C)C)c(N(C)C)c1CNCc1cc2ccccc2[nH]1`: -2.77%.
Next, `CCN(Cc1ccoc1)C(=O)Nc1ccccc1CN1CCOCC1`: -14.8%.
For the compound `Cc1noc(C)c1CN(C)c1ncnc2onc(C)c12`, the cytotoxicity at 10 µM is -20.7%.
In the case of `CC(=O)Nc1nc(C(=O)N2CCCCC2Cn2cc(C)cn2)cs1` (stereo unspecified) it was -17.1%.
Next, `CN(C)CC1(O)CCN(C(=O)Cc2ccc3ccccc3c2)C1` (stereo unspecified): -6.77%; `CCOC(=O)CC(NC(=O)c1cn(Cc2ccccc2F)nn1)C(C)C` (stereo unspecified): -0.99%.
In the case of `N#Cc1cccnc1N1CCCN(C(=O)CCn2cccn2)CC1` it was 2.81%; in that of `O=C(NCc1ccco1)[C@H]1CC[C@@H]2[C@@H](CCN2Cc2nccs2)O1`, 2.67%.
`CC(C)n1ccnc1CN1CCOC(CC2CCCCC2)C1` (stereo unspecified): the cytotoxicity at 10 µM is -138%.
With `CNC(=O)CCNC(=O)c1ccccc1N1CCOCC1`, the cytotoxicity at 10 µM was determined as 2.29%.
Take `CCOC(=O)CCn1cnc2onc(-c3ccc(OC)cc3)c2c1=O`: the cytotoxicity at 10 µM turned out to be 18.8%.
In the case of `O=S(=O)(C1CC1)N1CCc2ncnc(-c3ccc(F)cc3)c2CC1` it was -66.5%; in that of `COCCc1noc(CN2CCCC2Cn2cccn2)n1` (stereo unspecified), -0.206%.
With `O=C(CCNc1ncccn1)N1CCCC(n2ccnc2)C1` (stereo unspecified), the cytotoxicity at 10 µM came out at 0.289%.
In the case of `Cc1c(COC(C)C)cccc1NC(=O)N1CCC(N2CCCC2)C1` (stereo unspecified) it was -5.56%.
Regarding `O=C(c1cnc(C2CC2)s1)N1CCCCC1Cn1cccn1` (stereo unspecified), the cytotoxicity at 10 µM is 2.43%.
Next, `CC(C)c1cc(=O)[nH]c(-n2nc(C3CC3)cc2N)n1`: 33.9%; `Cc1nnc(NCc2ccccc2S(=O)(=O)N(C)C)c(C#N)c1C`: -8.51%.
In the case of `Cc1cccnc1NC(=O)c1ccc(F)c(S(=O)(=O)N2CCC2)c1` it was 4.5%; in that of `N#CC1(NC(=O)c2ccc(-c3nc(C4CC4)n[nH]3)cc2)CC1`, -10.7%; in that of `Cc1cccc(CN2C[C@@H]3COC[C@]3(CNC(=O)C3CCC3)C2)c1`, -112%.
In the case of `CN(C)c1cc(C2CCCN(C(=O)c3noc4c3CCCC4)C2)ccn1` (stereo unspecified) it was -12.3%; in that of `COc1ccc(CCC(=O)N2CCNCC2C(=O)N2CCCC2)cc1` (stereo unspecified), 1.18%.
As for `O=C(O)c1c(-c2cccnc2)ncc2c1CCN(Cc1cccnc1)C2`, the cytotoxicity at 10 µM was -3.14%.
As for `Cc1ncccc1C(=O)Nc1cccc2c1C(=O)NC2`, the cytotoxicity at 10 µM is 1.85%.
In the case of `CC(C)Cc1cc(NC(=O)c2ccccn2)n(C)n1`, the cytotoxicity at 10 µM is -7.22%.
